The target of series [1] is T1, C-C chemokine receptor type 3 (Homo sapiens, UniProt P51677).
T1 sequence (P51677 whole entry): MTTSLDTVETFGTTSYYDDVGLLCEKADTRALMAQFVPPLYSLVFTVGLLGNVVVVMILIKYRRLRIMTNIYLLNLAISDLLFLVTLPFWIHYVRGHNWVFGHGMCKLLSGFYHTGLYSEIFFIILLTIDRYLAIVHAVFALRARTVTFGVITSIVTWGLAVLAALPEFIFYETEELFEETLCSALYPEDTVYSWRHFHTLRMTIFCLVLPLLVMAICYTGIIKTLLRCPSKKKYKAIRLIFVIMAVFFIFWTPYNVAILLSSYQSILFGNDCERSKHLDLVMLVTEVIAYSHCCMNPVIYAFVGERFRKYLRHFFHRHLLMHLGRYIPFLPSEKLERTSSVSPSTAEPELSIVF
The experiment in a line: Displacement of [125I]eotaxin from human CCR3 expressed in CHO cells. The format is cell-based. The essentials: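 Binding of 0.15 nM [125I]eotaxin to CHO cells expressing human CCR3. Data are a single determination, mean ± SD (n = 2), or mean ± SEM (n indicated). ">" means less than 50% response at the stated concentration.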

Series [2] deals with T2, C-C chemokine receptor type 1 (Homo sapiens) (UniProt P32246).
T2 sequence (whole entry): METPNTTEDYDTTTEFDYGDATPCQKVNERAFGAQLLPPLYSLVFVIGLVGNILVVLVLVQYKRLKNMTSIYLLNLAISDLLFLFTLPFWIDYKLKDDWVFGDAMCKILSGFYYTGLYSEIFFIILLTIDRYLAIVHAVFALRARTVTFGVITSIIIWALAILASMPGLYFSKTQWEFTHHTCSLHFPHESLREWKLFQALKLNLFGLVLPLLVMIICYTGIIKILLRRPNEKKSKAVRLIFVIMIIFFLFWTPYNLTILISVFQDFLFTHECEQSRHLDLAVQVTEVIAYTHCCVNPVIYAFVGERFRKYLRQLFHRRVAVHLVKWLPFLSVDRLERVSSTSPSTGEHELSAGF
The experiment in a line: Inhibition of CCR1 at 10 uM.

The target in series [3] is T3, C-C chemokine receptor type 2 (Homo sapiens, UniProt P41597). The experiment in a line: Antagonist activity at CCR2 in THP1 cells assessed as inhibition of MCP1-induced Ca2+ flux. The class given is functional, cell-based, THP-1. On the technique in general: Calcium assays in cells follow changes in intracellular calcium, usually with a dye or a luminescent sensor.
Target sequence in this assay (P41597 whole entry): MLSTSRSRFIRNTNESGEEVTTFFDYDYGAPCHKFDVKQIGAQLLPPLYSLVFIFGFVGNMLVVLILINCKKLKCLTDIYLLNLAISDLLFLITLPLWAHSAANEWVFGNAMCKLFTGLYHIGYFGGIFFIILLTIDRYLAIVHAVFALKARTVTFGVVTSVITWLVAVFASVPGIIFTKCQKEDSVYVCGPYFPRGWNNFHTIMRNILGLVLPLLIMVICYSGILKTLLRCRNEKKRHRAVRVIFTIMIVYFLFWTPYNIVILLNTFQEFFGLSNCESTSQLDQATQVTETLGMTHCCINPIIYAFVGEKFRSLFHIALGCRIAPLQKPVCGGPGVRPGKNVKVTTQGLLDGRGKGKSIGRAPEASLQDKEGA

In series [4] the target is T3, C-C chemokine receptor type 2. The experiment in a line: Displacement of [125]MCP1 from CCR2 in human PBMCs. The method in brief:
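Competition binding with 0.3 nM [125I]MCP-1 on human peripheral blood mononuclear cells at 23 °C. IC50 given as mean ± SD (n = 2) or mean ± SEM (n > 2). Single determinations are listed with n = 1.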
Target sequence in this assay (P41597 whole entry): as above

Series [5] shares this target. The experiment in a line: Displacement of [125]MCP1 from CCR2 in human PBMCs at 1 uM. The method in brief:
(§1)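 Human PBMCs were incubated with 0.3 nM [125I]MCP-1 at 23 °C. Percent inhibition of binding was measured at one fixed inhibitor concentration, n = 1.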
Target sequence in this assay (P41597 whole entry, looked up): as the sequence (P41597 whole entry) above

Series [6] has the same target. The experiment in a line: Displacement of [125]MCP1 from CCR2 in human PBMCs at 10 uM. The essentials: as §1
Target sequence in this assay (P41597 whole entry, looked up): as the sequence (P41597 whole entry) above
For series [7], the target named is C-C chemokine receptor type 5 (Homo sapiens) (UniProt P51681). The experiment in a line: Inhibition of CCR5 receptor at 10 uM.
Series [8] has as its target Sigma non-opioid intracellular receptor 1 (Homo sapiens) (UniProt Q99720). The experiment in a line: Inhibition of sigma 1 receptor at 10 uM.
The target in series [9] is Mu-type opioid receptor (Homo sapiens) (UniProt P35372). The experiment in a line: Inhibition of opiate mu receptor at 10 uM.
The target in a further series is L-type calcium channel (Homo sapiens, UniProt O60840+Q01668+Q13698+Q13936). The experiment in a line: Inhibition of L-type calcium channel at 10 uM.
The species entered for another series is Homo sapiens. The experiment in a line: Inhibition of sodium channel at 10 uM.
In series [10] the target is Histamine H2 receptor (Homo sapiens) (UniProt P25021). The experiment in a line: Inhibition of histamine H2 receptor at 10 uM.
Sequence of Histamine H2 receptor (Homo sapiens) (P25021 whole entry): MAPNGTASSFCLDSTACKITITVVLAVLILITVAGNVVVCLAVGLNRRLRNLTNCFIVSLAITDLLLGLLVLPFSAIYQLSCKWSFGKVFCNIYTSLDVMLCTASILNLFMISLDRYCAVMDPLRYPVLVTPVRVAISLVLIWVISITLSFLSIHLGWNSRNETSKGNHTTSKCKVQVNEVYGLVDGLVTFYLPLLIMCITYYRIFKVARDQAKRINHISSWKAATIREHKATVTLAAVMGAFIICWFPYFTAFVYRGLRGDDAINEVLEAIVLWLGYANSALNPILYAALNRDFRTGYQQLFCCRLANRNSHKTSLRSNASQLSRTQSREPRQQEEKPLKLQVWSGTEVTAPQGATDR

Sequence of Mu-type opioid receptor (Homo sapiens) (P35372 whole entry): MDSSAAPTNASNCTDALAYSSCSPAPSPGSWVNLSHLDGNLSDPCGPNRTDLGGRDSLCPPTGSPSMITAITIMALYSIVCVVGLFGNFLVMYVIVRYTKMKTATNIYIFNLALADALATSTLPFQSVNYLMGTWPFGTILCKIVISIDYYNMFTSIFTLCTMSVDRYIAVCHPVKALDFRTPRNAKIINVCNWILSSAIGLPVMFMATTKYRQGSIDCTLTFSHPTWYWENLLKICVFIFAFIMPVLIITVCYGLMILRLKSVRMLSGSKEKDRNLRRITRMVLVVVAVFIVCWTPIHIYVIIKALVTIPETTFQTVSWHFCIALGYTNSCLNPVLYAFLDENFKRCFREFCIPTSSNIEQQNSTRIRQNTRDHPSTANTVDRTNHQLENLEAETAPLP
Sequence of Sigma non-opioid intracellular receptor 1 (Homo sapiens) (Q99720 whole entry): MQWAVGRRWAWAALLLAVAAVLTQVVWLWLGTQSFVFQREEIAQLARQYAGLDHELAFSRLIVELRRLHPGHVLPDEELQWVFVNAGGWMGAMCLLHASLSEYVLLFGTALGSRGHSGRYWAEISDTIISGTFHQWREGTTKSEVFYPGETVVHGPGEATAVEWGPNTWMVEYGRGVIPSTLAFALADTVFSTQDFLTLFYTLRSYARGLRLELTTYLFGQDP
Sequence of C-C chemokine receptor type 5 (Homo sapiens) (P51681 whole entry, looked up): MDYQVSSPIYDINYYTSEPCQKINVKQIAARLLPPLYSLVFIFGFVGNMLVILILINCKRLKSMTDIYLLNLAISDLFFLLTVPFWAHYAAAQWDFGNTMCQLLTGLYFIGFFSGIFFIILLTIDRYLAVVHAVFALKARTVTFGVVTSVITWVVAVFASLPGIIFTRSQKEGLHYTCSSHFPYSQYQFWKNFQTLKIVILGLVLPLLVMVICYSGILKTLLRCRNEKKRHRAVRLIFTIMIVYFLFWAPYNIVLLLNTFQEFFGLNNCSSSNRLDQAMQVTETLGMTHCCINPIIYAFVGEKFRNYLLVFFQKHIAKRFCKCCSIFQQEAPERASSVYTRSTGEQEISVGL

Turning to `Cc1ccc(CNC[C@H](NC(=O)CNC(=O)c2cccc(C(F)(F)F)c2)C(N)=O)c(C)c1`, the 50% inhibitory concentration (IC50) in [1] was above 10000 nM; in series [3], 69 nM; in series [4], 66 nM. This molecule also came in with an inhibition in series [2] below 30%.
Molecule `Cc1ccc(CNC[C@H](NC(=O)CNC(=O)c2cc(NC(=O)C3CCCCC3)cc(C(F)(F)F)c2)C(=O)NC(C)(C)C)c(C)c1` showed an inhibition in [2] below 30%. Besides, the Activity in series [5] came to 25%.
As to `Cc1ccc(CNC[C@H](NC(=O)CNC(=O)c2cc(N)cc(C(F)(F)F)c2)C(=O)NC(C)(C)C)c(C)c1`, the half-maximal inhibitory concentration (IC50) in [1] was above 10000 nM; in series [3], 52 nM; in series [4], 23 nM. The same molecule showed an inhibition in series [2] below 30%.
Consider `Cc1ccc(CNC[C@H](C)NC(=O)CNC(=O)c2cccc(C(F)(F)F)c2)c(C)c1`, for which the Activity in series [6] came out at 35%. Moreover, the inhibition in [2] is below 30%.
On the same counts, the results for `Cc1ccc(CNC[C@@H](NC(=O)CNC(=O)c2cccc(C(F)(F)F)c2)C(=O)O)c(C)c1` are 31% and below 30%.
Consider `CCNc1cc(C(=O)NCC(=O)N[C@@H](CNCc2ccc(C)cc2C)C(=O)NC(C)(C)C)cc(C(F)(F)F)c1`, for which the figures for the IC50 in series [1], in series [3] and in [4] were above 10000 nM, 58 nM and 19 nM, respectively. In addition, the inhibition in series [2] is below 30%.
As for `CCNc1ccc(C(F)(F)F)cc1C(=O)NCC(=O)N[C@@H](CNCc1ccc(C)cc1C)C(=O)NC(C)(C)C`, the results for the IC50 in series [1], in series [3] and in series [4] were above 10000 nM, 84 nM and 13 nM, respectively. Also, in series [2], the inhibition is below 30%.
In the case of `CCNC(=O)[C@@H](NC(=O)CNC(=O)c1cccc(C(F)(F)F)c1)[C@H](C)NCc1ccc(C)cc1C`, the Activity in series [6] is 2%. The molecule further showed an inhibition in series [2] below 30%.
For `Cc1ccc(CNC[C@H](NC(=O)CNC(=O)c2cc(C(F)(F)F)ccc2NC(=O)NC(C)C)C(=O)NC(C)(C)C)c(C)c1`, the figures for the half-maximal inhibitory concentration (IC50) in series [1], in series [3] and in series [4] were 10000 nM, 58 nM and 15 nM, respectively. Also, the inhibition in [2] was below 30%.
`CC(C)(C)NC(=O)[C@H](CNCc1ccc(-c2ccccc2)cc1)NC(=O)CNC(=O)c1cccc(C(F)(F)F)c1`: the inhibition in series [2] is below 30%. The molecule further yielded an Activity in [5] of 30%.
On to `Cc1ccc(CNC[C@H](NC(=O)[C@H](C)NC(=O)c2cccc(C(F)(F)F)c2)C(N)=O)c(C)c1`, for which the Activity in series [6] was 9%. This molecule yielded an inhibition in [2] below 30%.
Turning to `Cc1ccc(CNC[C@H](NC(=O)CNC(=O)c2cc(C(F)(F)F)ccc2NCc2ccccc2)C(=O)NC(C)(C)C)c(C)c1`, the IC50 is above 10000 nM in series [1], 57 nM in [3] and 19 nM in series [4]. In addition, the inhibition in series [2] is below 30%.
With `Cc1ccc(CNC[C@H](NC(=O)[C@@H](C)NC(=O)c2cccc(C(F)(F)F)c2)C(N)=O)c(C)c1`, the Activity in [6] is 40%. Also, in series [2], the inhibition is below 30%.
Take `COC(=O)c1ccc(CNC[C@H](NC(=O)CNC(=O)c2cccc(C(F)(F)F)c2)C(=O)NC(C)(C)C)cc1`: the inhibition in [2] is below 30%. Besides, the Activity in [5] turned out to be 20%.
In series [6], `Cc1ccc(CNC[C@@H](NC(=O)CNC(=O)c2cccc(C(F)(F)F)c2)C(C)C)c(C)c1` had an Activity of 20%. In addition, the inhibition in series [2] was below 30%.
For the molecule `Cc1ccc(CNC[C@H](NC(=O)CNC(=O)c2cccc(C(F)(F)F)c2)C(=O)NC(C)(C)C)c(C)c1`, the IC50 in [1] is above 10000 nM; in series [3], 52 nM; in series [4], 48 nM. In series [2], this molecule returned an inhibition below 30%.
As for `Cc1ccc(CN(C)C[C@H](NC(=O)CNC(=O)c2cccc(C(F)(F)F)c2)C(=O)NC(C)(C)C)c(C)c1`, the inhibition in series [2] is below 30%. Besides, in series [5], the Activity is 12%.
On the same counts, the results for `COc1ccc(CNC[C@H](NC(=O)CNC(=O)c2cccc(C(F)(F)F)c2)C(=O)NC(C)(C)C)c(OC)c1` are below 30% and 37%.
In series [2], `Cc1ccc(CNC[C@H](NC(=O)CNC(=O)c2cccc(C(F)(F)F)c2)C(=O)NC(C)C)c(C)c1` returned an inhibition below 30%. This molecule returned a concentration for half-maximal inhibition (IC50) in [4] of 170 nM.
The molecule `COC(=O)[C@H](CNCc1ccc(C)cc1C)NC(=O)CNC(=O)c1cccc(C(F)(F)F)c1` displayed an inhibition in series [2] below 30%. Besides, the IC50 in series [4] was determined as 1500 nM.
In turn, `CCNC(=O)[C@H](CNCc1ccc(C)cc1C)NC(=O)CCC(=O)c1cccc(C(F)(F)F)c1` yielded an Activity in [6] of 7%. The molecule also returned an inhibition in [2] below 30%.
In series [2], `CCNC(=O)[C@H](CNCc1ccc(C)cc1C)NC(=O)CNC(=O)c1cccc(C(F)(F)F)c1` gave an inhibition below 30%. The molecule also registered an IC50 in [4] of 110 nM.
Take `Cc1ccc(CNC[C@H](NC(=O)CNC(=O)c2cccc(C(F)(F)F)c2)C(=O)Nc2ccccc2)c(C)c1`: the inhibition in series [2] was below 30%. Further, the IC50 in [4] was 1200 nM.
The molecule `Cc1ccc(CNC[C@H](NC(=O)CNC(=O)c2cccc(OC(F)(F)F)c2)C(=O)NC(C)(C)C)c(C)c1` gave an inhibition in series [2] below 30%. The molecule further returned an IC50 in [4] of 190 nM.
For `COc1ccc(CNC[C@H](NC(=O)CNC(=O)c2cccc(C(F)(F)F)c2)C(=O)NC(C)(C)C)cc1` the same measures were below 30% and 1100 nM.
For `Cc1ccc(CNC[C@H](NC(=O)CNC(=O)c2cccc(C(F)(F)F)c2)C(=O)NC(C)(C)C)cc1[N+](=O)[O-]` the same measures were below 30% and 670 nM.
On the same counts, the results for `Cc1cc(C#N)ccc1CNC[C@H](NC(=O)CNC(=O)c1cccc(C(F)(F)F)c1)C(=O)NC(C)(C)C` are below 30% and 900 nM.
Regarding `Cc1ccc(CNC[C@H](NC(=O)CNC(=O)c2cccc(C(F)(F)F)c2)C(=O)NC(C)(C)C)cc1`, in series [2], the inhibition was below 30%. Moreover, the IC50 in series [4] was determined as 750 nM.
For `CCNC(=O)[C@H](CCN(C)Cc1ccc(C)cc1C)NC(=O)CNC(=O)c1cccc(C(F)(F)F)c1`, the inhibition in series [2] is below 30%. The molecule further showed a 50% inhibitory concentration (IC50) in series [4] of 150 nM.
`Cc1ccc(CNCC[C@H](NC(=O)CNC(=O)c2cccc(C(F)(F)F)c2)C(=O)NC(C)(C)C)c(C)c1` had an inhibition in series [2] below 30%. In addition, in series [4], the IC50 was found to be 770 nM.
`Cc1cc(N(C)C)ccc1CNC[C@H](NC(=O)CNC(=O)c1cccc(C(F)(F)F)c1)C(=O)NC(C)(C)C` displayed an inhibition in series [2] below 30%. This molecule also gave a half-inhibitory concentration (IC50) in [4] of 36 nM.
For `Cc1ccc(CNC[C@H](NC(=O)CNC(=O)c2cc(C(F)(F)F)ccc2NCC(C)C)C(=O)NC(C)(C)C)c(C)c1` the same measures were below 30% and 23 nM.
In series [2], `Cc1ccc(CNC[C@H](NC(=O)CNC(=O)c2cccc(C(F)(F)F)c2)C(=O)NC2(C)CC2)c(C)c1` returned an inhibition below 30%. The IC50 in series [4] came out at 100 nM.
As for `C=CCNC(=O)[C@H](CNCc1ccc(C)cc1C)NC(=O)CNC(=O)c1cccc(C(F)(F)F)c1`, the inhibition in [2] was below 30%. This molecule yielded a half-maximal inhibitory concentration (IC50) in [4] of 200 nM.
As for `Cc1ccc(CNC[C@H](NC(=O)CNC(=O)c2cc(C(F)(F)F)ccc2N)C(=O)NC(C)(C)C)c(C)c1`, the IC50 in [1] was 750 nM; in series [3], 8 nM; in series [4], 11 nM. In addition, the inhibition was below 30% in series [2]; above 70% in [7]; above 70% in series [8]; above 70% in [9]; above 70% in the series filed under Homo sapiens; above 70% in [10]. In addition, at L-type calcium channel, the inhibition at 10 µM was above 70%.
`Cc1ccc(CNC[C@H](NC(=O)CNC(=O)c2cccc(C(F)(F)F)c2)C(=O)NC(C)(C)C)cc1F`: the inhibition in [2] is below 30%. The molecule also displayed an Activity in series [5] of 27%.

As usually defined, the IC50 is the concentration that gives 50% inhibition. The inhibition is how much of the control response was suppressed.

(Values after ChEMBL document CHEMBL1139795, “Capped diaminopropionamide-glycine dipeptides are inhibitors of CC chemokine receptor 2 (CCR2)” (Bioorg Med Chem Lett, 2007).)
